Compounds with a hit are over-represented: about 3% of the library has one in this group of screens.
MITF TRPM1 HTS: MITF TRPM1 promoter activation in melanoma cells; SK-MEL-5 TRPM1-promoter luciferase, 24 h; % of positive control, neutral wells = 0; activation, % at 12.5 µM; actives 0.75% (n = 300,000);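 active means mean activation of at least 80% with every replicate also reaching 80%; inconclusive means mean reaches 80% but some replicate falls short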;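 further: 0% = neutral control wells and 100% = parthenolide positive control wells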
Wnt act: activates Wnt/beta-catenin signaling in a reporter cell assay; activator, plate reader; activation, % at 9.35 µM; actives 1.2% (n = 300,000); AID 743398; in the data active means activation above about 30%, passing the limit was not always enough; inconclusive means no clear call, values can overlap the other calls;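 further: 0% = neutral control wells and 100% = positive control wells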
CASP6 VEID inh: inhibitors of human caspase-6. actives 0.53% (n = 350,000). purified caspase-6, Z-VEID-R110 cleavage fluorescence. P55212. inhibition, % at 12.5 µM;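 active means mean inhibition across replicates at least about 35%, with every replicate also reaching that limit, limit read from the data; inconclusive means only one of the two criteria met; inactive means neither criterion met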;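 further: 0% = median of neutral control wells and 100% = no fluorescence left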
NSD2 inh: blocks human histone methyltransferase NSD2. O96028. NSD2 peptide methylation, AlphaScreen, 120 min. inhibition, % at 12.5 µM. actives 0.54% (n = 310,000). AID 743445; in the data active means inhibition above about 50%
Target sequence (O96028 whole entry, looked up): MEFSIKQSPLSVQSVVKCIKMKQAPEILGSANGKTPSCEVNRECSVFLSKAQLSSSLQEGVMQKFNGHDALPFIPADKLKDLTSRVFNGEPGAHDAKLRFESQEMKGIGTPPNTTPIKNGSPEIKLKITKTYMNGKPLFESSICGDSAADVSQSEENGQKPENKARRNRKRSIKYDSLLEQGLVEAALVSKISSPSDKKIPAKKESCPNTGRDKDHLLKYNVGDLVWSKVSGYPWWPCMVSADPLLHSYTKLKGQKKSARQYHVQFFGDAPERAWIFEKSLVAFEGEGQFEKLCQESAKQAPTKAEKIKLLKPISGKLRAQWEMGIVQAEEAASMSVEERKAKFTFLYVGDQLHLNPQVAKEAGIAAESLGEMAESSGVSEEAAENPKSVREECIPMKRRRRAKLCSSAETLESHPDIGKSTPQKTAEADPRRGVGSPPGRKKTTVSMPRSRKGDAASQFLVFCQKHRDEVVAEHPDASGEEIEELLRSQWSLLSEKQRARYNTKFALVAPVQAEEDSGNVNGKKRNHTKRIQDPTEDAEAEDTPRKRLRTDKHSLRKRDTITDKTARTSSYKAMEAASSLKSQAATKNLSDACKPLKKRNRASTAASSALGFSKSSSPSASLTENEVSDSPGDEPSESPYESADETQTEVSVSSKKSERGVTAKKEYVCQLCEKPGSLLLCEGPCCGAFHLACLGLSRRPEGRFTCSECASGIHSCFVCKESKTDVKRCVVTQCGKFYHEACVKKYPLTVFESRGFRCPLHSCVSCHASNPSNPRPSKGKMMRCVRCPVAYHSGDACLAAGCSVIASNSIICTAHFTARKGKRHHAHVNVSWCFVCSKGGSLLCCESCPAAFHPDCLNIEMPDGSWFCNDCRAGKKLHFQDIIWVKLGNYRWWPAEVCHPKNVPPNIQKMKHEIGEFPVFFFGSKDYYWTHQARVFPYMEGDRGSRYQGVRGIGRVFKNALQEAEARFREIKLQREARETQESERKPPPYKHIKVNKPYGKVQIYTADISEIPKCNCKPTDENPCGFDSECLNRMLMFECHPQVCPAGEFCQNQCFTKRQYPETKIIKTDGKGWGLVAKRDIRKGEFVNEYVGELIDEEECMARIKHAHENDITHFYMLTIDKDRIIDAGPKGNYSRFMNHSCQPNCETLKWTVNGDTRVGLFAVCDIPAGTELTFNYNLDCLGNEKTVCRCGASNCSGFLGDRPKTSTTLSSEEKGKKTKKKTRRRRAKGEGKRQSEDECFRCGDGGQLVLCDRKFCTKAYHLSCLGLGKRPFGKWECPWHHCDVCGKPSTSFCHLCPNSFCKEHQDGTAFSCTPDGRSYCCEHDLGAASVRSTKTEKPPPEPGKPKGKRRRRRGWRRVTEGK
esBAF inh: inhibitors of esBAF chromatin remodeling in mouse ES cells; AID 602393; reporter increase, % at 12.5 µM; Bmi1-luciferase knock-in reporter, 24 h; 100% = twice the neutral-well signal; actives 2% (n = 350,000); in the data active means activation above about 40%; inconclusive means no clear call, values can overlap the other calls;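 further: 0% = median of the plate's neutral control wells and 100% = double that signal; a rise in the Bmi1 reporter signal indicates esBAF inhibition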
XiGFP reactiv: X-chromosome reactivation activator; XiGFP mouse fibroblasts, % GFP-positive cells imaging, 3 d; cells co-treated with 5-aza-dC sensitizer; scaled so ellipticine positive control = 100%; activation, % at 7.58 µM; AID 743238; actives 0.055% (n = 360,000);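 active means mean normalized replicate activation at least 10% and every replicate at or above 10%; inconclusive means only one of the two criteria met; inactive means mean below 10% and not all replicates reach 10%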;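 further: 0% = median of on-plate neutral control wells and 100% = ellipticine 6 µM median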
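Material: XiGFP fibroblasts, SV40-immortalized. Buffer or medium: DMEM plus 5-aza-dC sensitizer. Compound: single concentration per compound, delivered by pin transfer. Times: 3 days compound exposure. Controls: ellipticine 6 µM.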
Active calls of the source: *.

Results for COc1nc(Nc2ccc(C(C)C)cc2)nc(OC)n1 ?
MITF TRPM1 HTS: 51; NSD2 inh: -2; esBAF inh: 58*

How did Fc1cccc(Nc2ncnc3c2cnn3-c2ccccc2)c1 do in these assays?
MITF TRPM1 HTS: 54; Wnt act: 22; CASP6 VEID inh: -1; esBAF inh: 57*; XiGFP reactiv: 0

How did COc1ccc(-n2c(CN3CCC(C(N)=O)CC3)nc3ccc([N+](=O)[O-])cc3c2=O)c(OC)c1 do in these assays?
MITF TRPM1 HTS: -7; Wnt act: 5; CASP6 VEID inh: 6; NSD2 inh: -2; esBAF inh: 4; XiGFP reactiv: 0

Results for CNC(=O)C1=C[C@H](c2csc3ccccc23)C[C@H](OCc2ccc(CO)cc2)O1 ?
CASP6 VEID inh: 0

How did COc1cccc(S(=O)(=O)N[C@H]2CC[C@H](CCNC(=O)Cc3ccncc3)O[C@@H]2CO)c1 do in these assays?
CASP6 VEID inh: 0; esBAF inh: 1; XiGFP reactiv: 1

How did CCCCc1c(C)nc2ccc(C(=O)OCC)cc2c1Cl do in these assays?
MITF TRPM1 HTS: 9; XiGFP reactiv: 0

How did COc1ccc2c3c([nH]c2c1)[C@H](CO)N(S(C)(=O)=O)CC31CCN(C(=O)c2ccncc2)CC1 do in these assays?
XiGFP reactiv: 0

What do the screens show for `Cc1ccc(-c2cc(C(=O)N3CCN(c4ccccc4O)CC3)c3ccccc3n2)cc1`?
MITF TRPM1 HTS: 35; Wnt act: 16; CASP6 VEID inh: -3; NSD2 inh: 1; esBAF inh: 55*; XiGFP reactiv: 0

How did CCCNC(=O)c1oc2ccc3c(c2c1C)C(=O)CC(C)(C)O3 do in these assays?
MITF TRPM1 HTS: 89*; Wnt act: 59*; NSD2 inh: -2; esBAF inh: -15

Results for O=Nc1c(O)c2ccccc2c2ccccc12 ?
MITF TRPM1 HTS: -96; Wnt act: -10; CASP6 VEID inh: -1; esBAF inh: -62; XiGFP reactiv: 2

What do the screens show for `O=C(N/N=C/C(Br)=C\c1ccccc1)c1cccs1`?
Wnt act: 126*; CASP6 VEID inh: 2; NSD2 inh: -1; XiGFP reactiv: 0

What do the screens show for `N#C/C(=C/c1cccn1-c1cccc(C(=O)O)c1)c1ccc(F)cc1`?
MITF TRPM1 HTS: -3; Wnt act: 7; CASP6 VEID inh: 70*; NSD2 inh: 24; XiGFP reactiv: 0

Results for COc1cc2ccccc2cc1C(=O)Nc1ccc(Cl)cn1 ?
MITF TRPM1 HTS: 47; Wnt act: 10; CASP6 VEID inh: 3; NSD2 inh: 12; esBAF inh: 67*; XiGFP reactiv: 0

What do the screens show for `COc1ccc([Si](C)(C)[C@@H]2[C@@H](CCO)O[C@]3(C(=O)N4c5c(cc(OC)cc53)C(C)=CC4(C)C)[C@H]2C)cc1`?
CASP6 VEID inh: 1

How did COc1ccc(NS(=O)(=O)c2cc(OC)ccc2OC)cc1 do in these assays?
MITF TRPM1 HTS: -9; Wnt act: -1; CASP6 VEID inh: 9; NSD2 inh: 50; esBAF inh: -4; XiGFP reactiv: 0

Results for C[C@H]1CN(C)C(=O)c2cccc(NS(C)(=O)=O)c2O[C@@H]1CN(C)C ?
XiGFP reactiv: 0

How did C[C@@H](NC(=O)C[C@@H]1C=C[C@@H](NC(=O)C2CCC2)[C@H](CO)O1)c1ccccc1 do in these assays?
CASP6 VEID inh: -4; esBAF inh: 0; XiGFP reactiv: 0

What do the screens show for `COc1ccc(C(=O)C[n+]2cn(C(F)F)c3ccccc32)c(F)c1`?
MITF TRPM1 HTS: 13; Wnt act: 14; CASP6 VEID inh: 6; NSD2 inh: 43; esBAF inh: 52*; XiGFP reactiv: 0

Results for CCOc1ccc(/C=N/O)cc1 ?
MITF TRPM1 HTS: 14; Wnt act: 7; esBAF inh: 8; XiGFP reactiv: 0

Results for CC(Oc1ccc(Cl)cc1Cl)c1nc(-c2ccccn2)no1 (centres undefined) ?
MITF TRPM1 HTS: 131*; NSD2 inh: -3; esBAF inh: 103*

Results for COc1ccc2c(c1)CC/C(=C\c1ccc(OC)c(Cn3cccn3)c1)C2=O ?
NSD2 inh: -5; esBAF inh: 87*

Results for Cc1ccc(/C=C/c2nc3ccccc3[nH]2)o1 ?
MITF TRPM1 HTS: 21; Wnt act: 38*; CASP6 VEID inh: 2; NSD2 inh: 18; XiGFP reactiv: 0

How did O=C(Nc1ccc2c(c1)OCCO2)C1CCCN(S(=O)(=O)c2cccs2)C1 (centres undefined) do in these assays?
MITF TRPM1 HTS: -8; esBAF inh: 48*

What do the screens show for `COc1cccc(C(=O)Nc2ccc3c(c2)OC[C@@H](C)N(CC2CC2)C[C@@H](C)[C@H](OC)CN(C)C3=O)c1`?
CASP6 VEID inh: 1; esBAF inh: -2; XiGFP reactiv: 0

How did O=C(Nc1ccccc1N1CCOCC1)c1cccc(S(=O)(=O)Nc2ccccc2F)c1 do in these assays?
MITF TRPM1 HTS: 0; Wnt act: 1; CASP6 VEID inh: 3; esBAF inh: -3; XiGFP reactiv: 0

Results for CCC(=O)N1[C@H](CO)[C@@H](c2ccccc2)C12CN(C(=O)c1ccc(F)cc1)C2 ?
CASP6 VEID inh: -2; XiGFP reactiv: 0

What do the screens show for `COc1ccc(-c2csc(C(C)(O)c3ccccc3)n2)cc1` (centres undefined)?
Wnt act: 1; CASP6 VEID inh: 0; NSD2 inh: -6; esBAF inh: 60*; XiGFP reactiv: 0

Results for CO[C@@H]1CN(C)C(=O)c2ccc(NS(=O)(=O)c3ccc(C)cc3)cc2OC[C@H](C)N(C(=O)NC(C)C)C[C@H]1C ?
esBAF inh: -3; XiGFP reactiv: 0

How did Cc1ccc(NC(=O)CCc2nnc3ccc(N4CCC5(CC4)OCCO5)nn23)nc1 do in these assays?
MITF TRPM1 HTS: -3; Wnt act: 0; CASP6 VEID inh: 3; NSD2 inh: 0; esBAF inh: 3; XiGFP reactiv: 0

Results for CC(C)c1ccc(/C=C2\SC(N3CCCC3)=NC2=O)cc1 ?
MITF TRPM1 HTS: 26; Wnt act: 41*; NSD2 inh: 14; XiGFP reactiv: 0

How did COCCn1c(C)nnc1SCC(=O)Nc1ccccc1[N+](=O)[O-] do in these assays?
MITF TRPM1 HTS: -8; Wnt act: 51*; CASP6 VEID inh: 2; NSD2 inh: -2; XiGFP reactiv: 0

What do the screens show for `C[C@H]1CN([C@@H](C)CO)C(=O)c2cc(NS(=O)(=O)c3ccc(Cl)cc3)ccc2O[C@@H]1CN(C)Cc1ccc(C(F)(F)F)cc1`?
esBAF inh: -7; XiGFP reactiv: 0

Results for Cc1cc(-c2ccccc2)n(-c2ccccc2)n1 ?
Wnt act: 10; CASP6 VEID inh: 0; NSD2 inh: -4; esBAF inh: 51*; XiGFP reactiv: 0

Results for Cc1ccnc(NC(=O)c2cccc(S(=O)(=O)N3CCCc4ccccc43)c2)c1 ?
MITF TRPM1 HTS: 88*; Wnt act: 30; CASP6 VEID inh: 1; XiGFP reactiv: 0

Screening data: PubChem BioAssay, Broad Institute
